How the values were obtained:
MT4 = experiment: Cytotoxicity against human MT4 cells assessed as cell viability after 72 hrs by MTT assay; assay type: cell-based; conditions: mt4, 72 h
Summary of the method: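 MT-4 cells exposed to fivefold serial dilutions of compound run in parallel with the antiviral MTT cytopathic-effect assay; CC50 taken as the concentration killing 50% of MT-4 cells.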

[1] = molecular target: T1, Human immunodeficiency virus type 1 integrase (Human immunodeficiency virus 1, UniProt Q7ZJM1); experiment: Inhibition of HIV-1 integrase 3'-processing activity
LNCaP = experiment: Cytotoxicity against human LNCAP cells assessed as inhibition of cell proliferation after 72 hrs by MTT assay; assay type: cell-based
[2] = molecular target: T1, Human immunodeficiency virus type 1 integrase; experiment: Inhibition of HIV-1 integrase strand transfer activity
[3] = test system: Human immunodeficiency virus 1; experiment: Inhibition of HIV-1 FLAG-6x-His-tagged integrase interaction to FLAG-tagged LEDGF/p75 at 10 uM preincubated for 30 mins prior to LEDGF/p75 addition measured after 60 mins by quenching assay
[4] = test system: Human immunodeficiency virus; experiment: Antiviral activity against HIV infected human MT4 cells assessed as decrease of virus-induced cytopathic effect after 72 hrs by MTT assay; assay type: functional, organism-based; conditions: Human immunodeficiency virus 1, MT4, 72 h
Summary of the method: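 MT-4 cells infected with 100 to 300 CCID50 of HIV (CCID50 from virus-stock titration on MT-4) in presence of fivefold serial compound dilutions; protection from viral cytopathic effect read by MTT; EC50 = concentration giving 50% protection. CC50 in MT-4 cells measured in parallel.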

[5] = Inhibition of HIV-1 His6-tagged integrase interaction to FLAG-tagged LEDGF/p75 preincubated for 30 mins prior to LEDGF/p75 addition measured after 60 mins by alphascreen assay; design: species or system Human immunodeficiency virus 1
Summary of the method: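 His6-tagged IN (300 nM final) preincubated with compound (20 µM final) 30 min at 4 °C, then FLAG-LEDGF/p75 (300 nM final) added for 60 min at 4 °C; Ni-chelate donor and anti-FLAG acceptor beads (20 µg/mL each) added, 1 h at 30 °C, light-protected; acceptor-bead emission read.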

[6] = Selectivity index, ratio of CC50 for human MT4 cells to EC50 for HIV infected human MT4 cells; assay type: toxicity, cell-based; conditions: MT4 cells (CC50) and HIV-infected MT4 cells (EC50)
Summary of the method: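 MT-4 cells infected with 100 to 300 CCID50 of HIV in the presence of fivefold serial compound dilutions. Protection against virus-induced cytopathic effect was read by MTT to give EC50. CC50 came from parallel MTT viability testing of uninfected MT-4 cells. Selectivity index was calculated as CC50/EC50.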

[7] = Cytotoxicity against human LNCAP cells assessed as growth inhibition at 10 uM after 72 hrs by MTT assay; assay type: cell-based; conditions: read-out: Activity

T1 sequence (Q7ZJM1 whole entry): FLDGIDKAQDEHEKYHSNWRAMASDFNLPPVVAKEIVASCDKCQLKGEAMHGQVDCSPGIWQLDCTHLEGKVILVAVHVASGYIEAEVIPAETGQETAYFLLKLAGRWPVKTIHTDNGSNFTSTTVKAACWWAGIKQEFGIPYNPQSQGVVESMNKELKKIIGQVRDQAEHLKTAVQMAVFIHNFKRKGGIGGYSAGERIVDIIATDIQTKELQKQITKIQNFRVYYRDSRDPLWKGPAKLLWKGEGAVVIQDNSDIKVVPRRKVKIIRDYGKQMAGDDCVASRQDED

Compound	CC50 (MT4)	IC50 [1]	CC50 (LNCaP)	IC50 [2]	inhibition [3]	EC50 [4]	IC50 [5]	selectivity ratio [6]	inhibition at 72 h, 10 µM [7]
Oc1ccc(CN2CCCCC2)c2cccnc12	9 µM	> 20 µM	> 10 µM	> 20 µM	< 50%	> 9 µM	0.4 µM	–	–
CCC(=O)NC(c1cccs1)c1cc([N+](=O)[O-])c2cccnc2c1O (configuration not stated)	–	> 20 µM	5 µM	> 20 µM	< 50%	–	3.5 µM	–	–
CCC(=O)NC(c1ccc(OC)cc1)c1cc([N+](=O)[O-])c2cccnc2c1O (configuration not stated)	10 µM	> 20 µM	> 10 µM	> 20 µM	< 50%	> 10 µM	2.6 µM	–	–
CCCC(=O)NC(c1ccc(OC)cc1)c1ccc2cccnc2c1O (configuration not stated)	–	> 20 µM	0.62 µM	> 20 µM	< 50%	–	4 µM	–	–
Oc1ccc(CN2CCN(Cc3ccccc3)CC2)c2cccnc12	11 µM	> 20 µM	> 10 µM	> 20 µM	< 50%	> 11 µM	2.2 µM	–	–
CCOC(=O)N1CCN(Cc2ccc(O)c3ncccc23)CC1	9 µM	> 20 µM	> 10 µM	> 20 µM	< 50%	> 9 µM	1.5 µM	–	–
Cc1ccc(NCc2ccc(O)c3ncccc23)cc1C	33.5 µM	> 20 µM	> 10 µM	> 20 µM	< 50%	17.9 µM	4.6 µM	2	–
COc1cccc(NCc2ccc(O)c3ncccc23)c1	–	> 20 µM	5 µM	> 20 µM	< 50%	–	3.2 µM	–	–
Oc1ccc(Cc2ccc(O)c3ncccc23)c2cccnc12	–	> 20 µM	0.1 µM	> 20 µM	< 50%	–	2 µM	–	–
Oc1ccc(CNc2ccccc2F)c2cccnc12	9 µM	> 20 µM	> 10 µM	> 20 µM	< 50%	> 9 µM	3.7 µM	–	–
Cc1ccc(NCc2ccc(O)c3ncccc23)cc1	36.5 µM	> 20 µM	> 10 µM	> 20 µM	< 50%	15.4 µM	3.3 µM	2	–
CCN1CCN(Cc2ccc(O)c3ncccc23)CC1	42 µM	> 20 µM	> 10 µM	> 20 µM	< 50%	> 42 µM	1.2 µM	–	–
CCC(=O)NC(c1ccccc1OC)c1ccc2cccnc2c1O (configuration not stated)	–	> 20 µM	0.58 µM	> 20 µM	< 50%	–	2 µM	–	–
Cc1cccc(NCc2ccc(O)c3ncccc23)n1	2 µM	> 20 µM	> 10 µM	> 20 µM	< 50%	> 2 µM	2.8 µM	–	–
Cc1ccc(S(=O)(=O)NC(=O)Oc2cccc3cccnc23)cc1	2 µM	> 20 µM	> 10 µM	> 20 µM	< 50%	> 2 µM	1.7 µM	–	13%
CCOc1ccc(NCc2ccc(O)c3ncccc23)cc1	11 µM	> 20 µM	> 10 µM	> 20 µM	< 50%	> 11 µM	4 µM	–	–
Cc1cccc(NCc2ccc(O)c3ncccc23)c1C	13 µM	> 20 µM	> 10 µM	> 20 µM	< 50%	> 13 µM	3 µM	–	–
Oc1ccc(CNc2ccc(C(F)(F)F)cc2)c2cccnc12	9 µM	> 20 µM	> 10 µM	> 20 µM	< 50%	> 9 µM	2.1 µM	–	–
CCOC(=O)C1CCN(Cc2ccc(O)c3ncccc23)CC1	–	> 20 µM	> 10 µM	> 20 µM	< 50%	–	2.2 µM	–	–
Oc1ccc(CNc2cccc(C(F)(F)F)c2)c2cccnc12	10 µM	> 20 µM	> 10 µM	> 20 µM	< 50%	> 10 µM	2.9 µM	–	–
CCC(=O)NC(c1ccc(OC)c(OC)c1)c1cc(Cl)c2cccnc2c1O (configuration not stated)	–	> 20 µM	3 µM	> 20 µM	< 50%	–	4 µM	–	–

Compound	CC50 (MT4)	IC50 [1]	CC50 (LNCaP)	IC50 [2]	inhibition [3]	EC50 [4]	IC50 [5]	selectivity ratio [6]	inhibition at 72 h, 10 µM [7]
Oc1ccccc1C(Nc1nccs1)c1ccc2cccnc2c1O (configuration not stated)	–	> 20 µM	2.4 µM	> 20 µM	< 50%	–	4.7 µM	–	–
CC(=O)NC(c1ccccc1)c1cc(Cl)c2cccnc2c1O (configuration not stated)	–	> 20 µM	0.74 µM	> 20 µM	< 50%	–	3 µM	–	–
Cc1ccccc1NCc1ccc(O)c2ncccc12	9 µM	> 20 µM	> 10 µM	> 20 µM	< 50%	> 9 µM	1.4 µM	–	0%
Cc1cccc(NCc2ccc(O)c3ncccc23)c1	9 µM	> 20 µM	> 10 µM	> 20 µM	< 50%	> 9 µM	4 µM	–	–
Cc1cccnc1NCc1ccc(O)c2ncccc12	11 µM	> 20 µM	> 10 µM	> 20 µM	< 50%	> 11 µM	3.5 µM	–	–
CCOCc1ccc(O)c2ncccc12	–	> 20 µM	2 µM	> 20 µM	< 50%	–	2.4 µM	–	–
CC(=O)NC(c1ccc(N(C)C)cc1)c1cc(Cl)c2cccnc2c1O (configuration not stated)	–	> 20 µM	0.62 µM	> 20 µM	< 50%	–	4 µM	–	–
Oc1ccc(Cl)c2cccnc12 [CLOXYQUIN]	–	> 20 µM	5 µM	> 20 µM	< 50%	–	3.6 µM	–	–
COc1cccc(C(NC(C)=O)c2ccc3cccnc3c2O)c1 (configuration not stated)	–	> 20 µM	0.58 µM	> 20 µM	< 50%	–	2 µM	–	–
O=C(CC(Sc1cccc2cccnc12)c1ccc(OC(F)F)cc1)c1ccco1 (configuration not stated)	2 µM	> 20 µM	0.8 µM	> 20 µM	< 50%	> 2 µM	3 µM	–	73%
CCOC(=O)C1CCCN(Cc2ccc(O)c3ncccc23)C1 (configuration not stated)	9 µM	> 20 µM	> 10 µM	> 20 µM	< 50%	> 9 µM	2 µM	–	–
CCC(=O)NC(c1ccco1)c1cc(Cl)c2cccnc2c1O (configuration not stated)	–	> 20 µM	0.72 µM	> 20 µM	< 50%	–	4 µM	–	–
CN1CCN(Cc2ccc(O)c3ncccc23)CC1	35 µM	> 20 µM	> 10 µM	> 20 µM	< 50%	> 35 µM	0.8 µM	–	–
Oc1ccc(CNc2ccccc2Cl)c2cccnc12	34 µM	> 20 µM	> 10 µM	> 20 µM	< 50%	> 34 µM	4.8 µM	–	–
Oc1ccc(CN2CCN(c3ccccn3)CC2)c2cccnc12	9 µM	> 20 µM	> 10 µM	> 20 µM	< 50%	> 9 µM	1.9 µM	–	–
CCCC(=O)NC(c1ccccc1)c1ccc2cccnc2c1O (configuration not stated)	–	> 20 µM	0.68 µM	> 20 µM	< 50%	–	1.4 µM	–	–
Oc1ccc(CN2CCN(c3ccccc3)CC2)c2cccnc12	–	> 20 µM	5 µM	> 20 µM	< 50%	–	2.1 µM	–	–
Oc1c(Cl)cc(Cl)c2cccnc12 [CHLOROXINE]	–	> 20 µM	2.5 µM	> 20 µM	< 50%	–	4.3 µM	–	–
COc1ccc(C(NC(C)=O)c2cc([N+](=O)[O-])c3cccnc3c2O)cc1OC (configuration not stated)	42 µM	> 20 µM	> 10 µM	> 20 µM	< 50%	> 42 µM	3.9 µM	–	–
O=C(CC(Sc1cccc2cccnc12)c1ccc(F)cc1)c1cccs1 (configuration not stated)	–	> 20 µM	> 10 µM	> 20 µM	< 50%	–	3 µM	–	21%
